For assay [1], the target named is T1, Voltage-dependent L-type calcium channel subunit alpha-1D (Rattus norvegicus, UniProt P27732). The assay is described as follows: Inhibitory concentration for L-type [Ca2+] channels was measured through displacement of [3H]nitrendipine on rat cortex homogenates. Type of assay: tissue-based. (In general: Displacement assays read how much labelled ligand stays bound in the presence of the test substance.)

Assay [2] addresses T1, Voltage-dependent L-type calcium channel subunit alpha-1D. The assay is described as follows: Binding affinity for L-type [Ca2+] channels was measured through displacement of [3H]nitrendipine on rat cortex homogenates. It is filed as tissue-based.
For assay [3], the species on record is Rattus norvegicus. The assay is described as follows: […]. Type of assay: functional. The procedure, abridged: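 Nitrite formation measured as an index of NO release. Compound incubated in pH 7.4 buffer with a 50-fold molar excess of L-cysteine at 37 °C. After 1 h, nitrite was detected by the Griess reaction. Values are expressed as % NO₂⁻ (mol/mol).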
The species entered for assay [4] is Rattus norvegicus. The assay is described as follows: Vasodilator activity was measured on rat aorta.
The species named for assay [5] is Rattus norvegicus. The assay is described as follows: Vasodilator activity was measured on rat aorta in the presence of methylene blue (MB).

The values that follow come from ChEMBL document CHEMBL1131446, “New 1,4-dihydropyridines conjugated to furoxanyl moieties, endowed with both nitric oxide-like and calcium channel antagonist vasodilator activities” (J Med Chem, 1998).

What is called IC50 is the concentration that inhibits the measured activity by half. For orientation: Ki means a measure of affinity in units of concentration, obtained from inhibition or displacement. In general, EC50 refers to the concentration giving half of the maximal effect.

T1 sequence (P27732 whole entry): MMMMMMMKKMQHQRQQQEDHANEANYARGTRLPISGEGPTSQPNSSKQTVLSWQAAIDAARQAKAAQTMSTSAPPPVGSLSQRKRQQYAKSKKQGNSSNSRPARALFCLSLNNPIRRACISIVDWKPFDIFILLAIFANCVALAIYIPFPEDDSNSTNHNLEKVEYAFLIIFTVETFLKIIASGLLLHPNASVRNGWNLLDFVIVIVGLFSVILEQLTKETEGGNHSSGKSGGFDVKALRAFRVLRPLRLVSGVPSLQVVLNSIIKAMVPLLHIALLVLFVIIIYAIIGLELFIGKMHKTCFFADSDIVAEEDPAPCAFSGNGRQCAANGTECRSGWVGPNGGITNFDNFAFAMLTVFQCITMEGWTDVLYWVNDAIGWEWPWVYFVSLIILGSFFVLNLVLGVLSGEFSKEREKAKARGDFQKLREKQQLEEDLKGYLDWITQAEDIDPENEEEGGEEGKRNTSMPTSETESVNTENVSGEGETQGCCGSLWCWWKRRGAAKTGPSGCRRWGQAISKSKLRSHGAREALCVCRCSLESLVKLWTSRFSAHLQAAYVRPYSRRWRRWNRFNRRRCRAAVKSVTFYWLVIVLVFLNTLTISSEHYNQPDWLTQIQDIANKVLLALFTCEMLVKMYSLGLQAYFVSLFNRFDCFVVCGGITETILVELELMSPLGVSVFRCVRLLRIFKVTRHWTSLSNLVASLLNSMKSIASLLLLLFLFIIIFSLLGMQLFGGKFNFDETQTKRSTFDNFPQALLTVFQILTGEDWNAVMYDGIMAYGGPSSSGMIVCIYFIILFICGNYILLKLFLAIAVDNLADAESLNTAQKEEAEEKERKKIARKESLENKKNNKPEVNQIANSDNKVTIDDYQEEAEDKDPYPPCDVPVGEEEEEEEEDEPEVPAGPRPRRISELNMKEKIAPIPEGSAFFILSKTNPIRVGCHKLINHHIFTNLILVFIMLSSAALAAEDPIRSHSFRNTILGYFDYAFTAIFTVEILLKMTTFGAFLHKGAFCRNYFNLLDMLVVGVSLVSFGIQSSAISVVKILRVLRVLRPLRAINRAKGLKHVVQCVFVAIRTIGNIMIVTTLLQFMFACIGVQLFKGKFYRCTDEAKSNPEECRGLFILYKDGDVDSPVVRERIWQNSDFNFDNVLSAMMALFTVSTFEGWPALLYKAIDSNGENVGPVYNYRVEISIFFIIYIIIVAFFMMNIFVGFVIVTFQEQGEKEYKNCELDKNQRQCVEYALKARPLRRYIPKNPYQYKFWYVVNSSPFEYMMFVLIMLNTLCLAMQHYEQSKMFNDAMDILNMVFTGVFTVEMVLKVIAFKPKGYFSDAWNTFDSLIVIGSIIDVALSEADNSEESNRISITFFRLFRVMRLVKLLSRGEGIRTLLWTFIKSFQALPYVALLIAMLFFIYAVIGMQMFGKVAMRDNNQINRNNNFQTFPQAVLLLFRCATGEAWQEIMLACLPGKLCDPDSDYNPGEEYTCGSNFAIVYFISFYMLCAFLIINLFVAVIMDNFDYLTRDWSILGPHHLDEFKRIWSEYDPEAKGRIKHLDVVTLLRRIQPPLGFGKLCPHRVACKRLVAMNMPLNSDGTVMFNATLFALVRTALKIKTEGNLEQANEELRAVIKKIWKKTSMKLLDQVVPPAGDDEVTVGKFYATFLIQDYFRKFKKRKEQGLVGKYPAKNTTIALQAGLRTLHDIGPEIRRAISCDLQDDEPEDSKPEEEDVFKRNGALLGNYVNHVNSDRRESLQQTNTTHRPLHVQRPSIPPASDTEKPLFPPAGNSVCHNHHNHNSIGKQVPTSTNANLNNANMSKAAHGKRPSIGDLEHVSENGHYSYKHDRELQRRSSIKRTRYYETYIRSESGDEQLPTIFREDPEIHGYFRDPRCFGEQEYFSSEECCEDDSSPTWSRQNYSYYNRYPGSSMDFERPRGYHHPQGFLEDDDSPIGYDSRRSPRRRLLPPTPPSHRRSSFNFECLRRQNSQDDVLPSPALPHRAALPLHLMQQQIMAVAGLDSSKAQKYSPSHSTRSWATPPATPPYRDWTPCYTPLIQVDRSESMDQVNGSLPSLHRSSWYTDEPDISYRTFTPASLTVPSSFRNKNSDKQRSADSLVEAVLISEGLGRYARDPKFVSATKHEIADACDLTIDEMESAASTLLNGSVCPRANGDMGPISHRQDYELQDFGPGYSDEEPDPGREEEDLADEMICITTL

As to `COC(=O)C1=C(C)N=C(C)/C(=C(/O)OC)C1c1ccccc1OCc1no[n+]([O-])c1C` (centres undefined), the half-maximal inhibitory concentration (IC50) in assay [1] worked out at 0.04 µM. For the same compound, the Ki in assay [2] came out at 0.018 µM. This compound had a Nitric oxide in the assay listed under Rattus norvegicus [3] of 0.9%. Further, in the assay filed under Rattus norvegicus [4], a half-maximal response (EC50) required 0.043 µM. Also, the “EC50 iGC” value in the assay filed under Rattus norvegicus [5] was 0.046 µM.
On to `COC(=O)C1=C(C)N=C(C)/C(=C(/O)OC)C1c1ccccc1OCc1c(C)no[n+]1[O-]` (centres undefined), for which the IC50 in assay [1] was 0.072 µM. The inhibitory constant (Ki) in assay [2] was 0.032 µM. The Nitric oxide in the assay filed under Rattus norvegicus [3] is recorded as 1.8%. For the same compound, in the assay filed under Rattus norvegicus [4], the EC50 came to 0.078 µM. In addition, the “EC50 iGC” value in the assay listed under Rattus norvegicus [5] was determined as 0.076 µM.
As for `COC(=O)C1=C(C)N=C(C)/C(=C(/O)OC)C1c1ccccc1OCc1c(C(N)=O)no[n+]1[O-]` (centres undefined), the concentration for half-maximal inhibition (IC50) in assay [1] is 0.78 µM. Further, the Ki in assay [2] was determined as 0.35 µM. The compound also registered a Nitric oxide in the assay filed under Rattus norvegicus [3] of 12.3%. Also, the midpoint of the response in the assay filed under Rattus norvegicus [4], the EC50, lay at 0.56 µM. Further, the “EC50 iGC” value in the assay listed under Rattus norvegicus [5] is 0.64 µM.
`COC(=O)C1=C(C)N=C(C)/C(=C(/O)OC)C1c1ccccc1OCCO[N+](=O)[O-]` (centres undefined): in assay [1], the IC50 turned out to be 0.085 µM. Further, the inhibitory constant (Ki) in assay [2] stood at 0.038 µM. The compound further showed a Nitric oxide in the assay listed under Rattus norvegicus [3] of less than 0.5%. The compound also had an EC50 in the assay filed under Rattus norvegicus [4] of 0.056 µM. The “EC50 iGC” value in the assay listed under Rattus norvegicus [5] is 0.054 µM.
For `COC(=O)C1=C(C)N=C(C)/C(=C(/O)OC)C1c1cccc(OCc2no[n+]([O-])c2C)c1` (centres undefined), in that order: 0.82 µM, 0.37 µM, less than 0.5%, 0.5 µM and 0.54 µM.
As to `COC(=O)C1=C(C)N=C(C)/C(=C(/O)OC)C1c1ccccc1OCc1no[n+]([O-])c1C#N` (centres undefined), the concentration for half-maximal inhibition (IC50) in assay [1] was 0.027 µM. Moreover, the inhibitory constant (Ki) in assay [2] amounted to 0.021 µM. The same compound showed a Nitric oxide in the assay listed under Rattus norvegicus [3] of 40.8%. Further, in the assay listed under Rattus norvegicus [4], the 50% effective concentration (EC50) was found to be 0.0044 µM. For the same compound, the “EC50 iGC” value in the assay filed under Rattus norvegicus [5] is 0.022 µM.
For `COC(=O)C1=C(C)N=C(C)/C(=C(/O)OC)C1c1ccccc1OCc1c(C#N)no[n+]1[O-]` (centres undefined) the same measures were 0.067 µM, 0.03 µM, 24%, 0.0094 µM and 0.05 µM.
In the case of `COC(=O)C1=C(C)N=C(C)/C(=C(/O)OC)C1c1ccccc1OCc1no[n+]([O-])c1C(N)=O` (centres undefined), the concentration for half-maximal inhibition (IC50) in assay [1] was 1.5 µM. Besides, the Ki in assay [2] was determined as 0.67 µM. In the assay listed under Rattus norvegicus [3], this compound gave a Nitric oxide of 13%. The same compound came in with an EC50 in the assay listed under Rattus norvegicus [4] of 0.55 µM. The “EC50 iGC” value in the assay filed under Rattus norvegicus [5] is 0.94 µM.
For the compound `COC(=O)C1=C(C)NC(C)=C(C(=O)OC)C1c1ccccc1[N+](=O)[O-]` [NIFEDIPINE], it took 0.0032 µM to reach a half-maximal effect in the assay listed under Rattus norvegicus [4] (EC50). In addition, in the assay listed under Rattus norvegicus [5], the “EC50 iGC” value is 0.0034 µM.
For the compound `COC(=O)C1=C(C)N=C(C)/C(=C(/O)OC)C1c1cccc(OCc2no[n+]([O-])c2C#N)c1` (centres undefined), the half-inhibitory concentration (IC50) in assay [1] turned out to be 0.5 µM. The inhibition constant (Ki) in assay [2] was determined as 0.23 µM. For the same compound, the Nitric oxide in the assay filed under Rattus norvegicus [3] amounted to 43.8%. Also, a half-maximal response in the assay filed under Rattus norvegicus [4] (EC50) required 0.0033 µM.
Regarding `COC(=O)C1=C(C)N=C(C)/C(=C(/O)OC)C1c1cccc(OCc2nonc2C)c1` (centres undefined), the IC50 in assay [1] was found to be 0.72 µM. In addition, the Ki in assay [2] is 0.32 µM. The compound further yielded an EC50 in the assay listed under Rattus norvegicus [4] of 0.64 µM. Moreover, in the assay filed under Rattus norvegicus [5], the “EC50 iGC” value was found to be 0.62 µM.
Turning to `COC(=O)C1=C(C)N=C(C)/C(=C(/O)OC)C1c1cccc(OCCO[N+](=O)[O-])c1` (centres undefined), the IC50 in assay [1] turned out to be 0.97 µM. Besides, in assay [2], the Ki was found to be 0.44 µM. This compound also registered a Nitric oxide in the assay filed under Rattus norvegicus [3] of less than 0.5%. In addition, the response in the assay listed under Rattus norvegicus [4] was half-maximal at 0.75 µM (EC50). In addition, the “EC50 iGC” value in the assay listed under Rattus norvegicus [5] was determined as 0.75 µM.
Consider `COC(=O)C1=C(C)N=C(C)/C(=C(/O)OC)C1c1ccccc1OCc1nonc1C(N)=O` (centres undefined), for which the half-inhibitory concentration (IC50) in assay [1] was determined as 0.88 µM. In addition, in assay [2], the inhibitory constant (Ki) was 0.4 µM. Also, a half-maximal effect in the assay listed under Rattus norvegicus [4] (EC50) was put at 0.97 µM. For the same compound, the “EC50 iGC” value in the assay filed under Rattus norvegicus [5] worked out at 0.91 µM.
For the compound `COC(=O)C1=C(C)N=C(C)/C(=C(/O)OC)C1c1cccc(OCc2c(C#N)no[n+]2[O-])c1` (centres undefined), the 50% inhibitory concentration (IC50) in assay [1] was 0.5 µM. The inhibitory constant (Ki) in assay [2] was determined as 0.22 µM. The same compound showed a Nitric oxide in the assay filed under Rattus norvegicus [3] of 31.5%. This compound also had an EC50 in the assay listed under Rattus norvegicus [4] of 0.011 µM.
`COC(=O)C1=C(C)N=C(C)/C(=C(/O)OC)C1c1cccc(OCc2nonc2C(N)=O)c1` (centres undefined): the IC50 in assay [1] is 5.1 µM. Further, the Ki in assay [2] amounted to 2.3 µM. Besides, in the assay listed under Rattus norvegicus [4], the midpoint of the response, the EC50, lay at 3.5 µM. For the same compound, the “EC50 iGC” value in the assay listed under Rattus norvegicus [5] turned out to be 3.3 µM.
Consider `COC(=O)C1=C(C)N=C(C)/C(=C(/O)OC)C1c1cccc(OCc2nonc2C#N)c1` (centres undefined), for which the half-inhibitory concentration (IC50) in assay [1] was determined as 0.59 µM. Further, in assay [2], the inhibitory constant (Ki) was determined as 0.27 µM. The compound further gave a concentration giving a half-maximal response (EC50) in the assay filed under Rattus norvegicus [4] of 0.31 µM. In the assay filed under Rattus norvegicus [5], the “EC50 iGC” value came to 0.3 µM.
Consider `COC(=O)C1=C(C)N=C(C)/C(=C(/O)OC)C1c1cccc(OCc2c(C(N)=O)no[n+]2[O-])c1` (centres undefined), for which the IC50 in assay [1] was found to be 3.6 µM. Further, in assay [2], the Ki worked out at 1.6 µM. In the assay listed under Rattus norvegicus [3], this compound gave a Nitric oxide of 7.6%. In addition, in the assay listed under Rattus norvegicus [4], the EC50 was determined as 1.2 µM. Further, the “EC50 iGC” value in the assay listed under Rattus norvegicus [5] is 3.7 µM.
Regarding `COC(=O)C1=C(C)N=C(C)/C(=C(/O)OC)C1c1ccccc1OCc1nonc1C#N` (centres undefined), the IC50 in assay [1] was 0.01 µM. The Ki in assay [2] is 0.0047 µM. The compound also had an EC50 in the assay listed under Rattus norvegicus [4] of 0.0066 µM. Further, the “EC50 iGC” value in the assay listed under Rattus norvegicus [5] was 0.0066 µM.
Take `COC(=O)C1=C(C)N=C(C)/C(=C(/O)OC)C1c1cccc(OCc2c(C)no[n+]2[O-])c1` (centres undefined): the half-inhibitory concentration (IC50) in assay [1] was 0.61 µM. Moreover, in assay [2], the Ki came out at 0.28 µM. In the assay filed under Rattus norvegicus [3], this compound displayed a Nitric oxide of less than 0.5%. The midpoint of the response in the assay filed under Rattus norvegicus [4], the EC50, lay at 0.4 µM. Further, the “EC50 iGC” value in the assay listed under Rattus norvegicus [5] was found to be 0.4 µM.
For `COC(=O)C1=C(C)N=C(C)/C(=C(/O)OC)C1c1cccc(OCc2no[n+]([O-])c2C(N)=O)c1` (centres undefined), the IC50 in assay [1] was determined as 2 µM. Further, the Ki in assay [2] turned out to be 0.92 µM. The Nitric oxide in the assay filed under Rattus norvegicus [3] was determined as 6%. The compound also came in with a 50% effective concentration (EC50) in the assay listed under Rattus norvegicus [4] of 0.71 µM. Also, the “EC50 iGC” value in the assay filed under Rattus norvegicus [5] turned out to be 1.5 µM.
Regarding `COC(=O)C1=C(C)N=C(C)/C(=C(/O)OC)C1c1ccccc1OCc1nonc1C` (centres undefined), the IC50 in assay [1] was 0.059 µM. For the same compound, in assay [2], the Ki was determined as 0.027 µM. Besides, the response in the assay listed under Rattus norvegicus [4] was half-maximal at 0.041 µM (EC50). In the assay filed under Rattus norvegicus [5], the “EC50 iGC” value was found to be 0.046 µM.
